Assay outcomes (PubChem BioAssay)
Rows were chosen to be rich in hits. Some 2.3% of all compounds tested hit in one or more screens of this group.
TROY NFkB inh: blocks TROY-dependent signaling in reporter cells; Q293 LMP1-TROYcd NF-kB luciferase reporter, 4 h; inhibition, % at 10 µM; hit rate 0.98% among 360,000;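 active = compounds whose plate-normalised and pattern-corrected inhibition of the luciferase reporter signal at the single screening dose is 50% or more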
XiGFP reactiv: reactivates the inactive X chromosome in mouse fibroblasts; XiGFP mouse fibroblasts, % GFP-positive cells imaging, 3 d; cells co-treated with 5-aza-dC sensitizer; scaled so ellipticine positive control = 100%; AID 743238; hit rate 0.055% among 360,000; activation, % at 7.58 µM;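 active = mean normalized replicate activation at least 10% and every replicate at or above 10%; inconclusive = only one of the two criteria met; inactive = mean below 10% and not all replicates reach 10%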;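 also: 0% = median of on-plate neutral control wells and 100% = ellipticine 6 µM median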
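Schedule: 3 d treatment, 15 min room-temperature fixation; system: 68-5-11 XiGFP fibroblast line; buffer or medium: DMEM plus 5-aza-dC sensitizer; control set: ellipticine 6 µM positive control; compound: one concentration, pinned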
FN deposition inh: fibronectin deposition inhibition. hit rate 0.086% among 350,000. AID 743247. AH1F fibroblasts, Alexa488-fibronectin deposition fluorescence, overnight. inhibition, % at 12.6 µM;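 active = mean inhibition across replicates of 30% or more, regardless of how many single replicates reach that level; inconclusive = mean under 30% yet at least half of replicates reach 30%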;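 also: positive control wells lacked labelled fibronectin entirely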
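test system = AH1F fibroblasts assembling fluorescent fibronectin matrix | quantity = 10000 AH1F cells per well | buffer or medium = DMEM plus 2% serum, read in PBS | doses = single dose, pinned | incubation = 1 h cell attachment, overnight exposure to compound and label | detection = fluorescence at 485 nm excitation, 525 nm emission | read-out basis = inhibition from reduced deposited-fibronectin fluorescence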
EWS-Fli block: EWS/Fli transcriptional activity inhibition; inhibition, % at 12.6 µM; A673 NR0B1-luciferase reporter, viability-normalised; hit rate 0.67% among 350,000; AID 651661;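 active = mean inhibition of at least 50% after viability correction, with every replicate also passing that limit; inconclusive = mean reaches 50% but only one of two replicates passes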;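 also: firefly luciferase signal divided by Alamar Blue viability fluorescence both relative to DMSO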
LGR2 antag: Drosophila LGR2 receptor signaling inhibition; HEK293 LGR2, CRE-luciferase, bursicon-stimulated, 4 h; inhibition, % at 9.99 µM; hit rate 0.35% among 380,000; AID 720647;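 active = drop in luminescence signal, shown as inhibition above about 50% in the replicate tests, limit read from the data, passing the limit was not always enough; inconclusive = probably only some replicates passing the limit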;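 also: agonist challenge used bursicon conditioned medium at about half maximal strength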
TWEAK Fn14 block: TWEAK-Fn14 signaling inhibition | TWEAK-stimulated Fn14 reporter cells, luciferase luminescence, 8 h | inhibition, % at 10 µM | hit rate 2% among 360,000; in the data active = inhibition above about 50%
* = called active by the depositor; ? = inconclusive; . = no result shown.

SMILES | TROY NFkB inh | XiGFP reactiv | FN deposition inh | EWS-Fli block | LGR2 antag | TWEAK Fn14 block
CC(=O)OC1CC2OC3C=C(C)CCC3(C)C1(C)C21CO1 (stereo not given) | 84* | . | . | 43 | 104* | 98*
C[C@]12CCC3C(CC[C@H]4C[C@@H](O)CC[C@]34C)[C@H]1C=CC2=O (stereo not given in full) | -1 | 0 | 6 | 1 | 6 | 9
CN(Cc1cccc(-c2ccncc2)c1)C(=O)Oc1ccccc1Cc1ccccc1 | 66* | . | . | . | . | 93*
C/C=C/c1ccc(C2[C@@H]3CN(C(=O)CN(C)C)C[C@H]2N3)cc1 (stereo not given in full) | . | 0 | 13 | -2 | 12 | .
C=C1C(C)C2C(Cc3ccccc3)NC(=O)C23C(OC(C)=O)C=CC(C)(O)CC(C)CC=CC3C1O (stereo not given) | -32 | 0 | 45* | -11 | -10 | -140
COC(=O)[C@@H]1[C@@H](CO)[C@@H]2Cn3c(ccc(-c4cccc(F)c4)c3=O)[C@H]1N2Cc1ccncc1 | . | 0 | 16 | -2 | -11 | .
CC(=O)N1C2CN(C)CC1C2c1ccc(Br)cc1 (stereo not given) | . | 0 | -3 | . | . | .
Cc1nc2cc(OC(=O)N(C)Cc3cccc(-c4ccncc4)c3)ccc2s1 | 66* | . | . | . | . | 93*
Cc1ccc(N2C(=O)NC(=O)/C(=C\C=C\c3ccco3)C2=O)cc1C | 10 | 0 | -8 | 72* | 7 | 14
Cc1ccc(OCCOc2cccc(C=C3C(=O)NC(=O)NC3=O)c2)c(C)c1 | -70 | 0 | 0 | ? | 77* | 89*
C[C@H]1CCC[C@@H](O)CCC/C=C/c2cc(O)cc(O)c2C(=O)O1 | 20 | . | -10 | . | 38 | 59*
COc1ccc(C(c2nnnn2C2CCCC2)N2CCC3(CC2)C(=O)NCN3c2ccccc2)cc1 (stereo not given) | 56* | 0 | -2 | 9 | 5 | -8
CCOC(=O)[C@@H]1[C@@H]2NC(=O)N(C)[C@@]1(C)Oc1ccccc12 | . | . | . | -4 | . | .
Cc1cccc(S(=O)(=O)N2[C@@H]3c4ccc(-c5ccccc5)c(=O)n4C[C@H]2[C@H](CO)[C@H]3C(=O)O)c1 | . | 0 | . | 1 | -1 | .
COC(=O)[C@H]1[C@H](CO)[C@H]2Cn3c(ccc(C4=CCCC4)c3=O)[C@@H]1N2C(=O)C1CCCCC1 | . | 1 | . | 1 | -5 | .
COc1ccc(C(c2nnnn2-c2ccc(OC)cc2)N2CCC(n3c(=O)[nH]c4ccccc43)CC2)cc1 (stereo not given) | 17 | 0 | . | -7 | 23 | 38
CC1=CC(C)CC(C)OC(=O)CC(c2ccc(O)cc2)NC(=O)C(Cc2c(Br)[nH]c3ccccc23)N(C)C(=O)C(C)NC(=O)C(C)C1 (stereo not given) | 70* | 0 | 10 | -25 | 82* | 4
CCCCCCOc1ccc(CN2CCN(CCO)CC2)cc1 | 56* | . | 9 | . | 34 | 43
CN1CCN(c2ccc([N+](=O)[O-])c3no[n+]([O-])c23)CC1 | -8 | 1 | 8 | 33 | 105* | 104*
COC(=O)c1ccc(NC(=O)CSc2nc3ccc(N4C(=O)C5C6C=CC(C6)C5C4=O)cc3s2)cc1 (stereo not given) | 57* | 0 | -3 | -22 | 104* | 91*
C[C@H]1CCC[C@H](O)CCCCCc2cc(O)cc(O)c2C(=O)O1 | 10 | 0 | -5 | -7 | 0 | 31
CCn1c(O)c(C=Nc2ccc(S(N)(=O)=O)cc2)c(=O)n(CC)c1=S | 4 | 0 | 7 | -7 | . | 19
CNC(=O)Oc1cccc(-c2cn3cc(Cl)ccc3n2)c1 | 30 | 0 | . | . | 82* | 35
CN1C2CN(CC(F)(F)F)CC1C2c1ccc(Br)cc1 (stereo not given) | . | 0 | -19 | . | . | .
COc1cccc(-c2ccc3c(c2)C2c4cnnn4-c4ccccc4C(=O)N2CC3)c1 (stereo not given) | . | 1 | 11 | 59* | -6 | .
SMILES | TROY NFkB inh | XiGFP reactiv | FN deposition inh | EWS-Fli block | LGR2 antag | TWEAK Fn14 block
Cc1cc(OCC(=O)O)c2c3c(c(=O)oc2c1)CCCC3 | 2 | . | . | . | . | -24
O=C1C(=O)c2ccccc2-c2ccccc21 | 83* | ? | 56* | 82* | 104* | 107*
CC1(C)C[C@H]2C=C(C=O)[C@]3(C=O)C[C@]3(C)[C@H]2C1 | 7 | . | . | 28 | . | 84*
COc1ccc2c(c1)C(NC(C)=O)CCc1cc(OC)c(OC)c(OC)c1-2 (stereo not given) | 6 | 4 | -28 | 55* | -4 | -24
c1cncc(-c2ccc(C3[C@H]4CNC[C@@H]3N4CC3CC3)cc2)c1 (stereo not given in full) | . | 0 | -7 | -12 | -4 | .
COC(=O)[C@@H]1[C@@H](CO)[C@@H]2Cn3c(cccc3=O)[C@H]1N2Cc1nccs1 | . | 0 | . | -6 | -7 | .
COc1cccc(CN2CC3(C2)[C@H](c2ccccc2)[C@H](CO)N3C(=O)Cc2ccccc2)c1 | . | 0 | 5 | 0 | -14 | .
O=C(Cc1ccccn1)N1CCCCN2[C@H](CO)[C@H](c3ccc(C#Cc4ccccc4)cc3)[C@H]2C1 | . | 0 | . | 4 | -1 | .
O=C(Cc1ccccn1)N1CC2(C1)[C@H](c1ccccc1)[C@H](CO)N2Cc1ccccn1 | . | 0 | . | 1 | 3 | .
NC(N)=N/N=C/c1ccc(N(c2ccccc2)c2ccccc2)cc1 | 69* | 0 | 4 | 58* | 52* | 12
C=Cc1cc(OC)c2c(c1)c(=O)oc1c2cc(OC)c2c(O)ccc(C3OC(C)C(O)C(C)(O)C3O)c21 (stereo not given) | -5 | 2 | -11 | 28 | . | 91*
COCCNC(=O)c1c(N)n(CCC(C)C)c2nc3ccccc3nc12 | 73* | . | . | . | . | 35
CC(=O)O[C@H]1C[C@@H]2OC3C=C(C)CCC3(C)[C@@]1(C)[C@@]21CO1 (stereo not given in full) | 78* | 0 | 6 | 27 | 102* | 97*
